{"data": "Published values from different studies", "organism": "Staphylococcus aureus", "read-out": "microbial killing", "note": "Each line is one published result; the experiments were not run side by side."}
{"SMILES": "O=C(O)CN1C(=O)/C(=C/c2ccc(-c3ccc(N(c4ccccc4)c4ccccc4)cc3)cc2)NC1=S", "test": "broth dilution", "system": "ATCC25923", "MBC": "3.9 µg/mL"}
{"SMILES": "CC1CCN(CCCN2/C(=C/c3cc[n+](C)c4ccccc34)Sc3ccccc32)CC1.[I-]", "system": "ATCC29213", "MBC": "16 µg/mL"}
{"SMILES": "O=C(O)CN1C(=O)/C(=C/c2c3ccccc3c(-c3ccc(N(c4ccccc4)c4ccccc4)cc3)c3ccccc23)SC1=S", "test": "broth dilution", "system": "ATCC6538", "MBC": "> 1000 µg/mL"}
{"SMILES": "CCOC(=O)c1c(N)csc1-c1cn(-c2ccccc2)nc1-c1ccc(C)cc1", "test": "broth dilution", "MBC": "0.125 µg/mL"}
{"SMILES": "C=CCOc1c(C)c(O)c(C(=O)/C=C/c2ccccc2)c(OC)c1C", "test": "broth dilution", "system": "ATCC25923", "MBC": "> 5000 µg/mL"}
{"SMILES": "COc1cc(Cc2cnc(N)nc2N)cc(OC)c1OC", "test": "broth dilution", "conditions": "48 h", "MBC": "2 µg/mL"}
{"SMILES": "COc1c(C)c(OCc2ccccc2)c(C)c(O)c1C(=O)/C=C/c1ccccc1", "test": "broth dilution", "system": "ATCC25923", "MBC": "> 5000 µg/mL"}
{"SMILES": "O=C1NC(=S)N/C1=C\\c1ccc(-c2ccc(N(c3ccccc3)c3ccccc3)cc2)c2ccccc12", "test": "broth dilution", "system": "ATCC25923", "MBC": "> 1000 µg/mL"}
{"SMILES": "CC(=O)NC[C@H]1CN(c2ccc(N3CCOCC3)c(F)c2)C(=O)O1", "test": "broth dilution", "system": "ATCC6538", "MBC": "> 64 µM"}
{"SMILES": "CCCC(=O)Oc1c(C)c(O)c(C(=O)/C=C/c2ccccc2)c(OC)c1C", "test": "broth dilution", "system": "ATCC25923", "MBC": "> 5000 µg/mL"}
{"SMILES": "CCCCCOc1c(OC)cc(NC(C)CCCNC(=S)NCCCC(C)Nc2cc(OC)c(OCCCCC)c3c(CC)ccnc23)c2nccc(CC)c12.Cl.Cl (stereo not drawn)", "system": "ATCC43300 MRSA", "conditions": "drug-resistant strain", "MBC": "10 to 20 µg/mL"}
{"SMILES": "COc1c(C)c(OC(C)=O)c(C)c(O)c1C(=O)/C=C/c1ccccc1", "test": "broth dilution", "system": "ATCC25923", "MBC": "> 5000 µg/mL"}
{"SMILES": "O=C1NC(=S)N/C1=C\\c1ccc(-c2ccc(N(c3ccccc3)c3ccccc3)cc2)cc1", "test": "broth dilution", "system": "ATCC6538", "MBC": "> 1000 µg/mL"}
{"SMILES": "CCCCCCCCCCCCCC#CC(=O)O", "MBC": "7.8 µg/mL"}
{"SMILES": "O=C(O)CN1C(=O)/C(=C/c2c3ccccc3c(-c3ccc(N(c4ccccc4)c4ccccc4)cc3)c3ccccc23)NC1=S", "test": "broth dilution", "system": "ATCC6538", "MBC": "> 1000 µg/mL"}
{"SMILES": "CCCCCC(=O)Oc1c(C)c(O)c(C(=O)/C=C/c2ccccc2)c(OC)c1C", "test": "broth dilution", "system": "ATCC25923", "MBC": "> 5000 µg/mL"}
{"SMILES": "O=C(O)c1cn(C2CC2)c2cc(N3CCNCC3)c(F)cc2c1=O", "test": "broth dilution", "MBC": "0.5 µg/mL"}
{"SMILES": "COc1c(C)c(OS(=O)(=O)c2ccc3ccccc3c2)c(C)c(O)c1C(=O)/C=C/c1ccccc1", "test": "broth dilution", "system": "ATCC25923", "MBC": "> 5000 µg/mL"}
{"SMILES": "O=C(O)CN1C(=O)/C(=C/c2ccc(-c3ccc(N(c4ccccc4)c4ccccc4)cc3)c3ccccc23)NC1=S", "test": "broth dilution", "system": "ATCC43300", "MBC": "> 1000 µg/mL"}
{"SMILES": "CCCCCCCCCCCC(=O)Oc1c(C)c(O)c(C(=O)/C=C/c2ccccc2)c(OC)c1C", "test": "broth dilution", "system": "ATCC25923", "MBC": "> 5000 µg/mL"}
{"SMILES": "O=C(O)CN1C(=O)/C(=C/c2ccc(-c3ccc(N(c4ccccc4)c4ccccc4)cc3)c3ccccc23)SC1=S", "test": "broth dilution", "system": "ATCC43300", "MBC": "> 1000 µg/mL"}
{"SMILES": "CCn1cc(C(=O)O)c(=O)c2cc(F)c(N3CCNCC3)cc21", "test": "broth dilution", "system": "ATCC6538", "MBC": "2 µM"}
{"SMILES": "O=C1NC(=S)N/C1=C\\c1c2ccccc2c(-c2ccc(N(c3ccccc3)c3ccccc3)cc2)c2ccccc12", "test": "broth dilution", "system": "ATCC6538", "MBC": "> 1000 µg/mL"}
{"SMILES": "Cc1c(NC(=O)CC2=NC(=O)CS2)c(=O)n(-c2ccccc2)n1C", "test": "broth dilution", "MBC": "1 µg/mL"}
